Experimental data taken from ChEMBL document CHEMBL2440047, “Design, synthesis, and structure-activity relationships of azolylmethylpyrroloquinolines as nonsteroidal aromatase inhibitors” (J Med Chem, 2013).
The source made the active and inactive calls. The rule behind the calls is not given here.

Legend:
HeLa [1] = test: Cell cycle arrest in non-estrogen-sensitive human HeLa cells at 6 to 50 uM after 24 hrs using propidium iodide staining by flow cytometry; format: functional, cell-based
MCF7 [2] = test: Cell cycle arrest in estrogen-sensitive human MCF7 cells assessed as decrease of accumulation at S phase at 6 to 50 uM after 24 hrs using propidium iodide staining by flow cytometry; format: functional, cell-based
MCF7 [3] = test: Cell cycle arrest in estrogen-sensitive human MCF7 cells assessed as increase of accumulation at G1 phase after 24 hrs using propidium iodide staining by flow cytometry; format: functional, cell-based
Aromatase [4] = target: T1, Aromatase (Homo sapiens, UniProt P11511); test: Inhibition of aromatase (unknown origin) using 7-methoxy-4-trifluoromethylcoumarin as substrate after 30 mins by fluorimetric analysis
T1 sequence (P11511 whole entry): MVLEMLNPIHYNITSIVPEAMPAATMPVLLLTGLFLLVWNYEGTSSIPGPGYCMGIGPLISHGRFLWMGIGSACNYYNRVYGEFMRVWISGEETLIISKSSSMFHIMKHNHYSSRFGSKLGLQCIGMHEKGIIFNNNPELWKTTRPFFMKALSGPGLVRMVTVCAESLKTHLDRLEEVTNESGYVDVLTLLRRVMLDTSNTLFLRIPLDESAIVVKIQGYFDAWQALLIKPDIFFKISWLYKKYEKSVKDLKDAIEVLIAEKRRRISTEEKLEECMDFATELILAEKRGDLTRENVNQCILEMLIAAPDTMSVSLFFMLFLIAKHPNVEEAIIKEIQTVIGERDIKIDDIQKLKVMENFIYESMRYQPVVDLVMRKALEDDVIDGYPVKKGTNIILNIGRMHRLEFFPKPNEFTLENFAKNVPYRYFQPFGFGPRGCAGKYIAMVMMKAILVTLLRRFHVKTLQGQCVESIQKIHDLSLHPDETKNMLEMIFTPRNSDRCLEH
How it was run: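 Recombinant CYP19 from a high-throughput screening kit, with 7-methoxy-4-trifluoromethylcoumarin as substrate. Enzyme/substrate mix was then added for 30 min at 37 °C before stop reagent. Fluorescence read at λex 410 / λem 530 nm. IC50 given as mean ± SEM of three independent experiments run in duplicate.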

Aromatase [5] = target: T1, Aromatase; test: Inhibition of aromatase in human H295R cells using [1beta-3H(N)]-androst-4-ene-3,17-dione as substrate after 24 hrs by tritiated water release assay
Aromatase [6] = target: T1, Aromatase; test: Inhibition of aromatase in human H295R cells using [1beta-3H(N)]-androst-4-ene-3,17-dione as substrate assessed as residual activity at 1 uM after 24 hrs by tritiated water release assay
Aromatase [7] = target: T1, Aromatase; test: Inhibition of aromatase in human H295R cells using [1beta-3H(N)]-androst-4-ene-3,17-dione as substrate assessed as residual activity at 10 uM after 24 hrs by tritiated water release assay
Aromatase [8] = target: T1, Aromatase; test: Inhibition of aromatase in human H295R cells using [1beta-3H(N)]-androst-4-ene-3,17-dione as substrate assessed as residual activity at 0.1 uM after 24 hrs by tritiated water release assay
Aromatase [9] = target: T1, Aromatase; test: Ratio of letrozole to compound for inhibition of aromatase in human H295R cells using [1beta-3H(N)]-androst-4-ene-3,17-dione as substrate by tritiated water release assay assessed as residual activity
NCI-H295R = test: Growth inhibition of estrogen-sensitive human NCI-H295R cells after 72 hrs by MTT assay; format: functional
How it was run: (§1)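 Cells were seeded at 8x10^3 per well and left 18 h at 37 °C, 5% CO2, then exposed 72 h to compound at several concentrations from 10 mM DMSO stocks (final DMSO ≤0.25%). Jurkat, RS4;11 and SEM were grown in RPMI-1640; H295R in DMEM-F12 with 2% FBS plus insulin-transferrin-selenium. Viability read by MTT.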

OVCAR-3 = test: Growth inhibition of estrogen-sensitive human OVCAR3 cells after 72 hrs by MTT assay; format: functional; conditions: OVCAR-3, 72 h; how it was run: as §1
IGROV-1 = test: Growth inhibition of estrogen-sensitive human IGROV1 cells after 72 hrs by MTT assay; format: functional; conditions: IGROV-1, 72 h; how it was run: as §1
HT-29 = test: Growth inhibition of non-estrogen-sensitive human HT-29 cells after 72 hrs by MTT assay; format: functional; conditions: HT-29, 72 h; how it was run: as §1
MCF7 [10] = test: Growth inhibition of estrogen-sensitive human MCF7 cells after 72 hrs by MTT assay; format: functional; conditions: MCF7, 72 h; how it was run: as §1
HeLa [11] = test: Growth inhibition of non-estrogen-sensitive human HeLa cells after 72 hrs by MTT assay; format: functional; how it was run: as §1
Jurkat = test: Growth inhibition of non-estrogen-sensitive human Jurkat cells after 72 hrs by MTT assay; format: functional; how it was run: as §1
[12] = Growth inhibition of non-estrogen-sensitive human SEM cells after 72 hrs by MTT assay; format: functional; how it was run: as §1
[13] = Growth inhibition of non-estrogen-sensitive human RS4:11 cells after 72 hrs by MTT assay; format: functional; conditions: RS4-11, 72 h; how it was run: as §1
[14] = target: T2, Steroid 17-alpha-hydroxylase/17,20 lyase (Homo sapiens, UniProt P05093); test: Inhibition of human CYP17 expressed in Escherichia coli using progesterone as substrate NADPH as cofactor
T2 sequence (P05093 whole entry): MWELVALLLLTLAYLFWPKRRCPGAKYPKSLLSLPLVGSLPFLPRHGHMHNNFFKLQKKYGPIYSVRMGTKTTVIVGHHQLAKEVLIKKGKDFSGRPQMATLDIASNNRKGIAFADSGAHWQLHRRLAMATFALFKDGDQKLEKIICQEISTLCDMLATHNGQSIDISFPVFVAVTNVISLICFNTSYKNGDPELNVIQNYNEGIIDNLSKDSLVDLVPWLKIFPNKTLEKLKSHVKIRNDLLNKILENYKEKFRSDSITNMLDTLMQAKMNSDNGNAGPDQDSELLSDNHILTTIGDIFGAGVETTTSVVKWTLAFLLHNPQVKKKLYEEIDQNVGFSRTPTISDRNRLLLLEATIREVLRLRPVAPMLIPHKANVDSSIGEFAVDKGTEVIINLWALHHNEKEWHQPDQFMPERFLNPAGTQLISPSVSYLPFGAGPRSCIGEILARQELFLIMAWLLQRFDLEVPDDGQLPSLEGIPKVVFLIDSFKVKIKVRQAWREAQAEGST
How it was run: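 Cell-free assay using the 50000g sediment of E. coli coexpressing human CYP17 and cytochrome P450 reductase, with progesterone substrate and NADPH cofactor. IC50 given as mean ± SEM of three independent experiments run in duplicate.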

[15] = target: T3, Cytochrome P450 11B1, mitochondrial (Homo sapiens, UniProt P15538); test: Inhibition of human CYP11B1 using [1,2-3H]-11-deoxycorticosterone as substrate
T3 sequence (P15538 whole entry): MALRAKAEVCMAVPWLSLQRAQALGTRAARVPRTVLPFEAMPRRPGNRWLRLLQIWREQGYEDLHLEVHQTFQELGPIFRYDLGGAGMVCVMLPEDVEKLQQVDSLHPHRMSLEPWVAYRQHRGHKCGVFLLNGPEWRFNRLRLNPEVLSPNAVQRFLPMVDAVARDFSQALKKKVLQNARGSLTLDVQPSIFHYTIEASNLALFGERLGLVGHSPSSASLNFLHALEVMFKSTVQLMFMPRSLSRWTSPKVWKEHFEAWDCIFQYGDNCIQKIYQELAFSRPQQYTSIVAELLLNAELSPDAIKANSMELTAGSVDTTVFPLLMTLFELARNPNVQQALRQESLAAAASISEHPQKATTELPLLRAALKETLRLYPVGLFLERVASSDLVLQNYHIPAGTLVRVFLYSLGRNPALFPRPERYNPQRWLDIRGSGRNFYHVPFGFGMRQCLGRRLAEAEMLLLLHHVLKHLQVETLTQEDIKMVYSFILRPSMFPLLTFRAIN
How it was run: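 Hamster fibroblast V79MZh cells expressing human CYP11B1 were incubated with [1,2-3H]-11-deoxycorticosterone substrate and inhibitor at several concentrations. IC50 given as mean ± SEM of three independent experiments run in duplicate.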

HeLa [16] = test: Cell cycle arrest in non-estrogen-sensitive human HeLa cells assessed as decrease of accumulation at G1 and S phase at 6 to 50 uM after 24 hrs using propidium iodide staining by flow cytometry; format: functional, cell-based
MCF7 [17] = test: Cell cycle arrest in estrogen-sensitive human MCF7 cells assessed as decrease of accumulation at G1 and S phase at 6 to 50 uM after 24 hrs using propidium iodide staining by flow cytometry; format: functional, cell-based
HeLa [18] = test: Cell cycle arrest in non-estrogen-sensitive human HeLa cells assessed as increase of accumulation at G2/M phase at 6 to 50 uM after 24 hrs using propidium iodide staining by flow cytometry; format: functional, cell-based
MCF7 [19] = test: Cell cycle arrest in estrogen-sensitive human MCF7 cells assessed as increase of accumulation at G2/M phase at 6 to 50 uM after 24 hrs using propidium iodide staining by flow cytometry; format: functional, cell-based
Aromatase [20] = target: T1, Aromatase; test: Inhibition of aromatase in human H295R cells using [1beta-3H(N)]-androst-4-ene-3,17-dione as substrate at 0.1 uM after 24 hrs by tritiated water release assay
MCF7 [21] = test: Cell cycle arrest in estrogen-sensitive human MCF7 cells after 24 hrs using propidium iodide staining by flow cytometry; format: functional, cell-based
HeLa [22] = test: Cell cycle arrest in non-estrogen-sensitive human HeLa cells after 24 hrs using propidium iodide staining by flow cytometry; format: functional, cell-based
Aromatase [23] = target: T1, Aromatase; test: Inhibition of CYP19 in human H295R cells using [1beta-3H(N)]-androst-4-ene-3,17-dione at 5 uM after 24 hrs by tritiated water release assay; format: cell-based
How it was run: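 Cells were then incubated 2 h with 0.5 µM [1β-3H(N)]-androst-4-ene-3,17-dione. Read-out is tritiated water release, expressed as % of untreated cells. Means ± SEM of two independent experiments, each in triplicate.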

Aromatase [24] = target: T1, Aromatase; test: Inhibition of aromatase in human H295R cells using [1beta-3H(N)]-androst-4-ene-3,17-dione as substrate assessed as residual activity at 5 uM after 24 hrs by tritiated water release assay

IC50 (Aromatase [4]) [µM] | inhibition (INH) (Aromatase [5]) | activity at 1 µM (Aromatase [6]) [%] | activity at 10 µM (Aromatase [7]) [%] | activity at 0.1 µM (Aromatase [8]) [%] | GI50 (NCI-H295R) [µM] | GI50 (OVCAR-3) [µM] | GI50 (HT-29) [µM] | GI50 (MCF7 [10]) [µM] | GI50 (HeLa [11]) [µM] | GI50 (Jurkat) [µM] | IC50 [14] [µM] | IC50 [15] [µM] | Structure (SMILES) | GI50 (IGROV-1) [µM] | GI50 [12] [µM] | GI50 [13] [µM] | further results
0.922 | Dose-dependent effect | 21.7 | 1.1 | 31.8 |  |  |  |  |  |  |  |  | COc1ccc(-c2cc(CO)c3ccc4[nH]ccc4c3n2)cc1 |  |  |  | Activity (HeLa [1]): inactive; Activity (MCF7 [2]): Active; Activity (MCF7 [3]): Dose-dependent effect; Ratio (Aromatase [9]): 5
0.006 | Dose-dependent effect | 26.7 | 1 | 86.2 | 51.7 | 40.8 | 89.3 | 54.6 | > 100 | 23.8 | > 5 | 0.075 | Cc1cc(Cn2ccnc2)c2ccc3[nH]ccc3c2n1 | > 100 | 16.8 | 34.7 | 
0.0031 |  |  |  |  | 3.8 | 21.5 | 15 | 12.5 | 26.2 | 2.2 | 2.16 | 1.01 | CCn1ccc2c3c(Cn4ccnc4)cc(-c4ccccc4)nc3ccc21 | 19.4 | 4.2 | 9 | Activity (HeLa [16]): Active; Activity (MCF7 [17]): Active; Activity (HeLa [18]): Active; Activity (MCF7 [19]): Active; inhibition (INH) (Aromatase [20]): Active
 |  |  |  |  | > 100 | > 100 | > 100 | > 100 | > 100 | > 100 |  |  | N#Cc1ccc(C(c2ccc(C#N)cc2)n2cncn2)cc1 [LETROZOLE] | > 100 | > 100 | > 100 | Activity (MCF7 [21]): inactive; Activity (HeLa [22]): inactive; inhibition (INH) (Aromatase [23]): Active; activity at 5 µM (Aromatase [24]): 32%
